Assay outcomes: PubChem BioAssay, Sanford-Burnham Center for Chemical Genomics
Only some compounds are listed: those with a hit (about 1.8% of all), similar ones and a draw of the others.
Jurkat NFkB inh: lowers PMA/ionomycin-induced NF-kB signal in Jurkat cells | AID 435003 | inhibition, % at 4 µM | PMA/ionomycin-induced NF-kB luciferase reporter, luminescence | hit rate 0.53% among 330,000; in the data active means inhibition above about 50%
UPR XBP1 act: adaptive UPR (XBP1) activation; CHO-XBP1 luciferase reporter, IRE1-XBP1 UPR activation, luminescence; percent of tunicamycin response, DMSO as zero; activation, % at 20 µM; hit rate 0.33% among 330,000; AID 463104;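 active means versus positive control, 20 µM dose yields 30% or more activation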;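 further: 100% = tunicamycin at 10 µg/mL and 0% = DMSO only wells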
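Test system: CHO-XBP1 luciferase reporter cells | Buffer or medium: Serum-containing F12 medium, 10% FBS | Schedule: 6 h compound exposure at 37 °C, 5% CO2 | Detection: Steady-Glo luciferase glow luminescence, 10 min after reagent addition | Read-out basis: Activation, % of tunicamycin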
697 NFkB inh: lowers PMA/ionomycin-induced NF-kB signal in 697 B cells; inhibition, % at 4 µM; AID 435022; hit rate 0.33% among 330,000; 697 B-cell NF-kB luciferase reporter, 16 h; in the data active means inhibition above about 35%
UPR CHOP act: apoptotic UPR (CHOP) activation; CHO-CHOP luciferase reporter, luminescence; percent of tunicamycin response over DMSO baseline; activation, % at 10 µM; hit rate 0.34% among 330,000; AID 449763;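 active means at 10 µM dose, activation of 40% or more, normalized to positive control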;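 further: 100% = tunicamycin at 10 µg/mL and 0% = DMSO alone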
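Material: CHO-CHOP cells, stable luciferase reporter of PERK-eIF2a-CHOP signalling; quantity: 500 reporter cells seeded per well; buffer or medium: F12 medium containing 10% fetal bovine serum; compound: one dose, 10 µM in 0.5% DMSO; incubation: 6 h compound treatment, 37 °C; measured by: Steady-Glo luciferase luminescence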
CRFBP-R2 block: CRF-BP/CRF-R2 complex antagonism | HEK293 CRF-R2/CRF-BP, CRF-induced calcium fluorescence | inhibition, % at 11.8 µM | hit rate 0.59% among 350,000;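 active means inhibition of the ligand-induced calcium signal above about 50% at the single tested concentration, limit read from the data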
697 NFkB conf: inhibitors of the PMA/ionomycin-induced NF-kB reporter in 697 B cells, retest; shares compounds with 697 NFkB inh; 697 B-cell NF-kB luciferase, 16 h; inhibition, % at 4 µM; hit rate 35% among 2,000; AID 449746; in the data active means inhibition mostly above about 28%, no sharp cut-off; inactive means mostly below about 22%
* hit, by the source's call; i = inactive; . = not tested or not shown.

SMILES | Jurkat NFkB inh | UPR XBP1 act | 697 NFkB inh | UPR CHOP act | CRFBP-R2 block | 697 NFkB conf
Cc1cc(NC(=O)c2ccccc2F)cc(C)c1OCC(=O)N1CCOCC1 | 7 | 1 | 15 | 1 | -7 | .
CC(=O)/C(C#N)=C1\NC(=O)C(Cc2ccc(C)c(C)c2)S1 (centres undefined) | 2 | 1 | i | 2 | 38 | i
c1ccc(-c2noc(-c3cccc4ccccc34)n2)cc1 | -131 | 4 | -179 | 4 | -5 | .
O=C(c1ccco1)N1CCN(c2ncnc3c2[nH]c2ccccc23)CC1 | 13 | 1 | 36* | 2 | . | 19
CCN(CC)c1ccc(/C=N/N=C(c2ccccc2)c2ccccc2)c(O)c1 | 9 | -2 | 35* | -1 | 6 | 27*
Cc1ccc(OCC(=O)N(C)C2CCCCC2)c([N+](=O)[O-])n1 | -8 | -1 | 3 | -1 | -12 | .
Cc1ccc(C(=O)CSc2nnc(COc3cc(C)cc(C)c3)o2)cc1 | 6 | 0 | 36* | -2 | -18 | 55*
O=C1CCCc2c1[nH]c1ccc(CN3CCCCC3)cc21 | -15 | 0 | 38* | -2 | 28 | 29*
CCOc1ccc(NC(=O)CN(C)C(=O)c2n[nH]c(=O)c3ccccc23)cc1OCC | -5 | -1 | 17 | 1 | -7 | .
Cn1nc(-c2ccccc2)cc1NC(=O)c1ccc(Cl)cc1 | 4 | -1 | 24 | 1 | 2 | .
Cc1ccc(C(=O)OCC(=O)N(CC(C)C)c2c(N)n(Cc3ccccc3)c(=O)[nH]c2=O)o1 | 16 | -2 | 40* | 1 | -2 | 26*
c1ccc2sc(-c3ccc4c(c3)OCO4)nc2c1 | -144 | -6 | -361 | -5 | 0 | -242
COc1ccc(C(=O)Nc2ccccc2C(=O)N/N=C/c2cccc3ccccc23)cc1 | -50 | -1 | -351 | 2 | -10 | -186
COc1ccccc1C1NC=C([N+](=O)[O-])C=C1[N+](=O)[O-] (centres undefined) | 6 | -4 | 2 | 0 | -1 | .
Cc1ccc(S(=O)(=O)CC2CSc3nc4ccccc4n32)cc1 (centres undefined) | 35 | -6 | 62* | 6 | 8 | 75*
CCOc1cc(/C=N/N=C/c2ccc(O)c(OCC)c2)ccc1O | -10 | -3 | -3 | 0 | 20 | .
Cc1cccc(C)c1OCC(=O)N=Nc1c(O)[nH]c2ccc(Br)cc12 | -5 | 24 | 16 | 1 | 10 | .
O=c1cc(CN2CCN(c3ccccc3F)CC2)c2cc(O)c(-c3ccccc3)cc2o1 | 17 | 2 | -6 | 5 | 20 | .
CCCC#Cc1ccc2c(c1)COc1c3ccccc3nn1-2 | -125 | 3 | -197 | 3 | -2 | .
CCc1cccc(NC(=O)c2ccc(CNc3c(N4CCCC4)c(=O)c3=O)cc2)c1 | 20 | 1 | 42* | 1 | 1 | 33*
CN(C)c1cc[n+](Cc2c(Cl)cccc2Cl)cc1 | 47 | -1 | 45* | 0 | -13 | 39*
CCOc1ccc2oc(C(=O)Nc3ccc(C)cn3)c(C)c2c1 | . | . | . | . | -5 | .
O=C(c1ccc2ccccc2c1O)N1CCCCC1 | . | . | . | . | 7 | .
CCOc1ccc(/C=C2\SC(=S)N(CCCC(=O)NCCCN3CCOCC3)C2=O)cc1 | 11 | -10 | 38* | -8 | -2 | 52*
O=C(CCCCCN1C(=O)c2ccccc2C1=O)Nc1ccccc1 | 10 | -5 | 7 | -1 | 12 | .
SMILES | Jurkat NFkB inh | UPR XBP1 act | 697 NFkB inh | UPR CHOP act | CRFBP-R2 block | 697 NFkB conf
O=C(NCCN1CCN(C(=O)c2ccc([N+](=O)[O-])cc2)CC1)C(=O)NCc1ccccc1 | 8 | -3 | -4 | 4 | 2 | .
Cc1ccc(C(=O)c2coc3ccc(O)cc23)cc1 | -133 | -3 | -254 | 0 | 26 | -323
O=C(c1ccco1)N1CCN(C(=O)c2ccccc2OCc2ccccc2)CC1 | 8 | -3 | 15 | 0 | 14 | .
COc1ccc(-c2ccc(OC)c([C@H]3[C@H]4C=CC[C@@H](C)[C@@H]4C(=O)N3Cc3ccccc3)c2)cc1 | 13 | 2 | 54* | -2 | -7 | 39*
S=C1SCN(Cc2cccnc2)CN1Cc1ccccc1 | -9 | 4 | 10 | -1 | -16 | .
CC(CCc1ccccc1)NC(=O)CCC1CCCC1 (centres undefined) | 9 | 1 | 9 | 3 | -1 | .
Cc1cc(OCC(=O)NC2CC2)c2c(C)c(C)c(=O)oc2c1 | 7 | 5 | 36* | 1 | -3 | 29*
CCC(CC)C(=O)Nc1ccc(Sc2ccc([N+](=O)[O-])cc2)cc1 | 31 | 0 | 37* | -1 | 25 | 30*
COc1cccc(-c2noc(-c3cccnc3)n2)c1 | -90 | 4 | -155 | 2 | 9 | .
COc1cc(/C=C/c2nc(N)nc(-c3ccccc3O)n2)cc(OC)c1OC | 47 | 4 | 36* | 9 | 5 | 21
CC1=CC(C)(C)Nc2ccc(OC(=O)c3ccco3)cc21 | 14 | -11 | 79* | -8 | 19 | 38*
O=C1CC(c2ccc3c(c2)OCCO3)Oc2ccc([N+](=O)[O-])cc21 (centres undefined) | -130 | -9 | -256 | 0 | -2 | -228
CC1Cc2ccccc2N1S(=O)(=O)c1cnc(Cl)c(Br)c1 (centres undefined) | 14 | -2 | 40* | 4 | 19 | 35*
Clc1ccc(-n2cnc3c(Cl)ncnc32)cc1Cl | . | . | . | . | -21 | .
COc1ccc(NC(=S)NCc2ccccc2)c(OC)c1 | -3 | -5 | 43* | 0 | 21 | 30*
COc1ccc(CCNC(=O)CN2C(=O)COc3ccc(S(=O)(=O)N4CCCC4)cc32)c(OC)c1 | 4 | -5 | -34 | 1 | -2 | .
CCC(C)N1C(=O)S/C(=C/c2ccc(N3CCOCC3)cc2C)C1=O (centres undefined) | -93 | 0 | -78 | 1 | -28 | .
O=C(O)c1ccc(N/N=C/c2cccc(C(F)(F)F)c2)cc1 | -20 | 0 | -443 | 4 | 0 | 18
c1ccc(-c2nnc(SCc3nnc(-c4cccs4)o3)o2)cc1 | 5 | -4 | 6 | 0 | -14 | .
Cc1ccc(-n2nnnc2CNC(=O)C2CC(=O)N(c3ccc(F)cc3)C2)cc1C (centres undefined) | 0 | 0 | 3 | 1 | -2 | .
CCN(C(=O)CN1C(=O)NC(c2ccccc2)(c2ccc(C)c(C)c2)C1=O)C1CCCCC1 (centres undefined) | 29 | 10 | 44* | 3 | -5 | 27*
O/N=C/c1cn(-c2ccccc2)nc1-c1ccccc1 | . | . | . | . | -10 | .
